Here are results for 56 molecules from ChEMBL document CHEMBL4622973, “Discovery of Potent Small-Molecule SIRT6 Activators: Structure-Activity Relationship and Anti-Pancreatic Ductal Adenocarcinoma Activity” (J Med Chem, 2020).

The structures appear in SMILES notation. Active and inactive are the calls of the source. The calls are words filed in the database; no cut-off is given here.

The target of test [1] is T1, NAD-dependent protein deacylase sirtuin-6 (Homo sapiens, UniProt Q8N6T7). In words: Activation of N-terminal his-tagged human SIRT6 expressed in Escherichia coli M15 [pREP4] assessed as increase in peptide demyristoylation at 20 uM incubated for 120 mins using Ac-EALPKK(Myr)-AMC substrate by FDL assay relative to control. Summed up:
(§1)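 Demyristoylation: 1 µM recombinant SIRT6 preincubated with compound for 20 min at 37 °C in 50 mM Tris-HCl pH 8.0, BSA 1 mg/mL, 1 mM DTT, with 10 µM Ac-EALPKK(Myr)-AMC. Started with 1 mM NAD and run 120 min at 37 °C. Developed 120 min at 37 °C with 5 mg/mL trypsin/8 mM nicotinamide. Fluorescence read. Mean ± s.d., triplicate wells, three independent experiments.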

The target of test [2] is T1, NAD-dependent protein deacylase sirtuin-6. Nature of the test: Activation of N-terminal his-tagged human SIRT6 expressed in Escherichia coli M15 [pREP4] assessed as increase in peptide demyristoylation incubated for 120 mins using Ac-EALPKK(Myr)-AMC substrate by FDL assay relative to control. Put shortly: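 Demyristoylation: 1 µM recombinant SIRT6 preincubated with compound for 20 min at 37 °C in 50 mM Tris-HCl pH 8.0, BSA 1 mg/mL, 1 mM DTT, with 10 µM Ac-EALPKK(Myr)-AMC. Fluorescence read. Mean ± s.d., triplicate wells, three independent experiments.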

Test [3] has the same target. In words: Activation of N-terminal his-tagged human SIRT6 expressed in Escherichia coli M15 [pREP4] assessed as increase in peptide demyristoylation at 100 uM incubated for 120 mins using Ac-EALPKK(Myr)-AMC substrate by FDL assay relative to control. Put shortly:
as §1

T1 sequence (Q8N6T7 whole entry): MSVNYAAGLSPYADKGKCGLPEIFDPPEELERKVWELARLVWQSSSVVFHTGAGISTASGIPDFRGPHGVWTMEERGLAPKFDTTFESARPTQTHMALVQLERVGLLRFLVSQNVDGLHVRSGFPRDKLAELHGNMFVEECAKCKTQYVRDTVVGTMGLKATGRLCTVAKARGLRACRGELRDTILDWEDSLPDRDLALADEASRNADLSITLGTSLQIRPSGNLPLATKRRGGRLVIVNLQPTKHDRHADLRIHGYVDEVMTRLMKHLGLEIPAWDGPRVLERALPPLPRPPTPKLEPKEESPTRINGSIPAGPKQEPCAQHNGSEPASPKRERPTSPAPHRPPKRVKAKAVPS

With `COc1ccc(-c2cc(C(=O)Nc3ccc(Oc4ccccc4)cc3)c3ccccc3n2)cc1OC`, in test [1], the Activity was 239%. Moreover, the EC1.5 in test [2] stood at 6.47 µM.

`Cc1cc(C)c(NC(=O)c2cc(-c3cc4ccccc4o3)nc3ccccc23)c(C)c1`: the Activity in test [1] is 315%. Also, in test [2], the EC1.5 worked out at 3.71 µM.

On to `CCOc1ccc(NC(=O)c2cc(-c3ccc(OC)c(OC)c3)nc3ccccc23)cc1`, for which the Activity in test [1] is 166%. The EC1.5 in test [2] was 10.3 µM.

On to `Cc1c(Cl)cccc1NC(=O)c1cc(-c2cc3ccccc3o2)nc2ccccc12`, for which the Activity in test [1] was 205%. The EC1.5 in test [2] came out at 9.01 µM.

For `O=C(Nc1ccc(C(F)(F)F)cc1Cl)c1cc(-c2cc3ccccc3o2)nc2ccccc12`, in test [1], the Activity was found to be 287%. For the same molecule, the EC1.5 in test [2] is 4.96 µM.

As for `O=C(Nc1cc(C(F)(F)F)ccc1Cl)c1cc(-c2ccc3c(c2)OCO3)nc2ccccc12`, the Activity in test [1] worked out at 228%. For the same molecule, the EC1.5 in test [2] came to 14.9 µM.

`Cc1ccc(C)c(NC(=O)c2cc(-c3cc4ccccc4o3)nc3ccccc23)c1`: the Activity in test [1] was determined as 349%. In addition, the EC1.5 in test [2] turned out to be 3.47 µM.

With `COC(=O)c1c2c(c3ccccc3c1O)OC(C)(C)C=C2`, in test [2], the EC1.5 was found to be 228 µM. Besides, the result in test [3] was Active.

Take `COc1ccc(-c2cc(C(=O)Nc3cccc(Cl)c3C)c3ccccc3n2)cc1OC`: the Activity in test [1] came out at 199%. The EC1.5 in test [2] was found to be 19 µM.

Turning to `O=C(Nc1cc(C(F)(F)F)ccc1Cl)c1cc(-c2cc3ccccc3o2)nc2ccccc12`, the Activity in test [1] turned out to be 762%. In test [2], the EC1.5 stood at 0.85 µM.

As for `O=C(NCc1ccc(F)cc1)c1cc(-c2cc3ccccc3o2)nc2ccccc12`, the Activity in test [1] was found to be 482%. Also, in test [2], the EC1.5 turned out to be 2.19 µM.

For `COc1cccc2cc(-c3cc(C(=O)Nc4cc(C(F)(F)F)ccc4Cl)c4ccccc4n3)oc12`, the Activity in test [1] stood at 321%. For the same molecule, the EC1.5 in test [2] was 5.96 µM.

In the case of `COc1ccc(-c2cc(C(=O)Nc3ccc(Cl)c(Cl)c3)c3ccccc3n2)cc1OC`, in test [1], the Activity was 148%. Besides, in test [2], the EC1.5 was found to be 27.1 µM. Further, in test [3], the outcome was Active.

With `O=C(Nc1cc(C(F)(F)F)ccc1Cl)c1cc(-c2ccc3c(c2)OCCO3)nc2ccccc12`, in test [1], the Activity is 159%. In test [2], the EC1.5 was found to be 29.4 µM.

As to `O=C(NCc1ccc(Cl)c(Cl)c1)c1cc(-c2cc3ccccc3o2)nc2ccccc12`, the Activity in test [1] stood at 314%. In addition, the EC1.5 in test [2] was 5.91 µM.

For `O=C(Nc1cccc(F)c1)c1cc(-c2cc3ccccc3o2)nc2ccccc12`, in test [1], the Activity was 216%. Further, the EC1.5 in test [2] worked out at 4.86 µM.

Take `COc1ccc(-c2cc(C(=O)Nc3cc(C)ccc3C)c3ccccc3n2)cc1OC`: the Activity in test [1] was 313%. In addition, the EC1.5 in test [2] turned out to be 5.61 µM.

Turning to `O=C(Nc1ccc(C(F)(F)F)cc1)c1cc(-c2cc3ccccc3o2)nc2ccccc12`, in test [1], the Activity was 335%. The EC1.5 in test [2] was 5.17 µM.

Turning to `O=C(Nc1cccc(Cl)c1Cl)c1cc(-c2cc3ccccc3o2)nc2ccccc12`, the Activity in test [1] is 163%. In test [2], the EC1.5 was 20.7 µM.

Turning to `COc1ccc(-c2cc(C(=O)Nc3cc(C(F)(F)F)ccc3Cl)c3ccccc3n2)cc1OC`, the Activity in test [1] worked out at 365%. Also, the EC1.5 in test [2] turned out to be 2.84 µM.

With `COc1ccc(-c2cc(C(=O)NCc3ccc(C)cc3)c3ccccc3n2)cc1OC`, the Activity in test [1] amounted to 225%. In addition, in test [2], the EC1.5 came to 7.78 µM.

Take `O=C(Nc1cc(C(F)(F)F)cc(C(F)(F)F)c1)c1cc(-c2cc3ccccc3o2)nc2ccccc12`: in test [1], the Activity worked out at 430%. In addition, the EC1.5 in test [2] is 3.11 µM.

Take `COc1ccccc1C(=O)Nc1cc2c(cc1N1CCCCC1)n(C)c(=O)n2C`: the EC1.5 in test [2] amounted to 110 µM. Further, the outcome in test [3] was Active.

On to `COc1ccc(-c2cc(C(=O)Nc3c(C)cc(C)cc3C)c3ccccc3n2)cc1OC`, for which the Activity in test [1] was 284%. Further, the EC1.5 in test [2] was 4.77 µM.

Turning to `O=C(Nc1cc(C(F)(F)F)ccc1Cl)c1cc(-c2cccnc2)nc2ccccc12`, the Activity in test [1] stood at 85.6%.

With `COc1ccc(-c2cc(C(=O)Nc3cc(C(F)(F)F)cc(C(F)(F)F)c3)c3ccccc3n2)cc1OC`, the Activity in test [1] is 250%. In test [2], the EC1.5 came to 6.38 µM.

As for `COC(=O)c1c(NC(=O)c2cc(-c3ccc(OC)c(OC)c3)nc3ccccc23)sc(C)c1C`, in test [1], the Activity stood at 101%.

Take `CCCNC(=O)c1cc(-c2ccc(OC)c(OC)c2)nc2ccccc12`: the Activity in test [1] was 99%.

Regarding `COc1ccc(-c2cc(C(=O)Nc3ccc(C(F)(F)F)cc3Cl)c3ccccc3n2)cc1OC`, in test [1], the Activity is 181%. In addition, in test [2], the EC1.5 came out at 7.53 µM.

Turning to `O=C(Nc1cc(C(F)(F)F)ccc1Cl)c1cc(C2CCCCC2)nc2ccccc12`, the Activity in test [1] was found to be 82.4%.

Regarding `COc1cc([N+](=O)[O-])ccc1NC(=O)c1cc(-c2ccc(OC)c(OC)c2)nc2ccccc12`, in test [1], the Activity was found to be 101%.

For the molecule `COc1ccc(-c2cc(C(=O)Nc3cccc(Cl)c3Cl)c3ccccc3n2)cc1OC`, the Activity in test [1] came to 224%. The EC1.5 in test [2] was found to be 5.97 µM.

As to `CCOc1ccc(NC(=O)c2cc(-c3cc4ccccc4o3)nc3ccccc23)cc1`, the Activity in test [1] came out at 109%.

`Cc1ccc(-c2cc(C(=O)Nc3cc(C(F)(F)F)ccc3Cl)c3ccccc3n2)o1`: in test [1], the Activity came to 184%. The EC1.5 in test [2] worked out at 18.6 µM.

Turning to `CCOc1ccccc1NC(=O)c1cc(-c2ccc(OC)c(OC)c2)nc2ccccc12`, in test [1], the Activity came to 95.2%.

Regarding `COc1ccc(-c2cc(C(=O)Nc3cc([N+](=O)[O-])ccc3Cl)c3ccccc3n2)cc1OC`, the Activity in test [1] worked out at 98.2%.

For `COc1ccc(-c2cc(C(=O)Nc3cc(O)c(C(C)(C)C)cc3C(C)(C)C)c3ccccc3n2)cc1OC`, the Activity in test [1] is 88.6%.

On to `O=C(Nc1cc(C(F)(F)F)ccc1Cl)c1cc(-c2cccs2)nc2ccccc12`, for which the Activity in test [1] was 130%.

In the case of `COc1ccc(-c2cc(C(=O)Nc3ccc(C)cc3)c3ccccc3n2)cc1OC`, in test [1], the Activity came to 98.3%.

Consider `COc1ccc(-c2cc(C(=O)Nc3ccc(C)c(Cl)c3)c3ccccc3n2)cc1OC`, for which, in test [1], the Activity turned out to be 117%.

Regarding `COc1ccc(-c2cc(C(=O)Nc3ccc(Cl)cc3)c3ccccc3n2)cc1OC`, the Activity in test [1] was determined as 98.7%.

In the case of `O=C(Nc1ccc(Cl)c(Cl)c1)c1cc(-c2cc3ccccc3o2)nc2ccccc12`, the Activity in test [1] was 109%.

Take `COc1ccc(-c2cc(C(=O)Nc3ccccc3F)c3ccccc3n2)cc1OC`: the Activity in test [1] turned out to be 92.4%.

Turning to `COc1ccc(-c2cc(C(=O)NCc3ccc(Cl)c(Cl)c3)c3ccccc3n2)cc1OC`, the Activity in test [1] turned out to be 260%. Also, the EC1.5 in test [2] was 8.14 µM.

Consider `COC(=O)c1c(-c2ccc(C)cc2)csc1NC(=O)c1cc(-c2ccc(OC)c(OC)c2)nc2ccccc12`, for which the Activity in test [1] was 82.9%.

On to `COc1ccc(-c2cc(C(=O)NCc3ccccc3)c3ccccc3n2)cc1OC`, for which, in test [1], the Activity was 107%.

Take `CCOC(=O)c1ccccc1NC(=O)c1cc(-c2ccc(OC)c(OC)c2)nc2ccccc12`: the Activity in test [1] was found to be 118%.

As for `Cc1cc(Nc2cc(CN3CCOCC3)c3nc(C)c(Cc4ccc(Cl)cc4F)n3n2)n[nH]1`, the EC1.5 in test [2] was determined as 118 µM. In addition, the outcome in test [3] was Active.

Regarding `COc1ccc(-c2cc(C(=O)Nc3nc4ccc(S(C)(=O)=O)cc4s3)c3ccccc3n2)cc1OC`, the Activity in test [1] is 83.4%.

For the molecule `COc1ccc(-c2cc(C(=O)NC(c3ccccc3)c3ccccc3)c3ccccc3n2)cc1OC`, the Activity in test [1] is 276%. The EC1.5 in test [2] amounted to 5.97 µM.

Turning to `COc1ccc(-c2cc(C(=O)Nc3cc(C(F)(F)F)ccc3Cl)c3ccccc3n2)cc1`, the Activity in test [1] stood at 163%. Moreover, the EC1.5 in test [2] was found to be 20.7 µM.

Turning to `COc1ccc(-c2cc(C(=O)Nc3cccc4ccccc34)c3ccccc3n2)cc1OC`, the Activity in test [1] turned out to be 327%. Also, the EC1.5 in test [2] amounted to 7.44 µM.

On to `Cc1ccc(CNC(=O)c2cc(-c3cc4ccccc4o3)nc3ccccc23)cc1`, for which, in test [1], the Activity was determined as 208%. Moreover, in test [2], the EC1.5 was 14.5 µM.

In the case of `COc1ccc(-c2cc(C(=O)NCc3ccc(F)cc3)c3ccccc3n2)cc1OC`, the Activity in test [1] amounted to 168%. The EC1.5 in test [2] was determined as 19.5 µM.

Consider `CCN(CC)c1ccc(NC(=O)c2cc(-c3ccc(OC)c(OC)c3)nc3ccccc23)cc1`, for which the Activity in test [1] came out at 83.3%.

For the molecule `O=C(NC(c1ccccc1)c1ccccn1)c1cc(-c2cc3ccccc3o2)nc2ccccc12` (stereo not drawn), in test [1], the Activity turned out to be 321%. Also, the EC1.5 in test [2] is 7.59 µM.
